Experimental data taken from ChEMBL document CHEMBL1255347, “Multiclonal outbreak of Klebsiella pneumoniae producing extended-spectrum beta-lactamase CTX-M-2 and novel variant CTX-M-59 in a neonatal intensive care unit in Brazil” (2008).
Converted amounts (≈) assume the structure as drawn.

Key:
Type in all cases: functional
[1] = tested on: Klebsiella pneumoniae; assay: Antimicrobial activity against CTX-M-2 producing Klebsiella pneumoniae with PFGE pulsotype A by Etest
Procedure, shortened: (§1)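 Clinical K. pneumoniae isolates from a neonatal ICU outbreak near São Paulo were typed by XbaI PFGE using Tenover criteria. Cultures were grown in LB broth at 37°C. Etest MICs followed the manufacturer's instructions, with cefotaxime and ceftazidime each tested with and without clavulanic acid.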

[2] = tested on: Klebsiella pneumoniae; assay: Antimicrobial activity against CTX-M-2 producing Klebsiella pneumoniae with PFGE pulsotype B by Etest; procedure, shortened: as §1
[3] = tested on: Klebsiella pneumoniae; assay: Antimicrobial activity against CTX-M-59 producing Klebsiella pneumoniae with PFGE pulsotype C by Etest
[4] = tested on: Klebsiella pneumoniae; assay: Antimicrobial activity against SHV-5 producing Klebsiella pneumoniae with PFGE pulsotype D by Etest; procedure, shortened: as §1
[5] = tested on: Klebsiella pneumoniae; assay: Antimicrobial activity against CTX-M-59 producing Klebsiella pneumoniae with PFGE pulsotype E by Etest
[6] = tested on: Klebsiella pneumoniae; assay: Antimicrobial activity against CTX-M-59 producing Klebsiella pneumoniae with PFGE pulsotype G by Etest; procedure, shortened: as §1
[7] = tested on: Klebsiella pneumoniae; assay: Antimicrobial activity against CTX-M-2 producing Klebsiella pneumoniae with PFGE pulsotype H by Etest; procedure, shortened: as §1
[8] = tested on: Klebsiella pneumoniae; assay: Antimicrobial activity against CTX-M-2 producing Klebsiella pneumoniae with PFGE pulsotype I by Etest
[9] = tested on: Klebsiella pneumoniae; assay: Antimicrobial activity against CTX-M-2 producing Klebsiella pneumoniae with PFGE pulsotype J by Etest
[10] = tested on: Klebsiella pneumoniae; assay: Antimicrobial activity against CTX-M-2 producing Klebsiella pneumoniae with PFGE pulsotype F by Etest
[11] = tested on: Klebsiella pneumoniae; assay: Antimicrobial activity against CTX-M-2 and TEM-1 producing Klebsiella pneumoniae transconjugants/transformants with PFGE pulsotype A by Etest
Procedure, shortened: (§2)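 The recipient was E. coli XL1-Blue Rifr NAr. Plasmids moved by broth mating, with transconjugants selected on LB agar containing ampicillin, rifampin and nalidixic acid, each at 50 μg/ml. Where mating failed, alkaline-lysis plasmid extracts were electroporated and selected on ampicillin 50 μg/ml. β-lactam MICs were read by Etest, with and without clavulanic acid.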

[12] = tested on: Klebsiella pneumoniae; assay: Antimicrobial activity against CTX-M-2 and TEM-1 producing Klebsiella pneumoniae transconjugants/transformants with PFGE pulsotype B by Etest; procedure, shortened: as §2
[13] = tested on: Klebsiella pneumoniae; assay: Antimicrobial activity against CTX-M-59 and TEM-1 producing Klebsiella pneumoniae transconjugants/transformants with PFGE pulsotype C by Etest; procedure, shortened: as §2
[14] = tested on: Klebsiella pneumoniae; assay: Antimicrobial activity against SHV-5 producing Klebsiella pneumoniae transconjugants/transformants with PFGE pulsotype D by Etest; procedure, shortened: as §2
[15] = tested on: Klebsiella pneumoniae; assay: Antimicrobial activity against CTX-M-59 and TEM-1 producing Klebsiella pneumoniae transconjugants/transformants with PFGE pulsotype E by Etest; procedure, shortened: as §2
[16] = tested on: Klebsiella pneumoniae; assay: Antimicrobial activity against CTX-M-2 and TEM-1 producing Klebsiella pneumoniae transconjugants/transformants with PFGE pulsotype F by Etest; procedure, shortened: as §2
[17] = tested on: Klebsiella pneumoniae; assay: Antimicrobial activity against CTX-M-59 and TEM-1 producing Klebsiella pneumoniae transconjugants/transformants with PFGE pulsotype G by Etest; procedure, shortened: as §2
[18] = tested on: Klebsiella pneumoniae; assay: Antimicrobial activity against CTX-M-2 and TEM-1 producing Klebsiella pneumoniae transconjugants/transformants with PFGE pulsotype H by Etest; procedure, shortened: as §2
[19] = tested on: Klebsiella pneumoniae; assay: Antimicrobial activity against CTX-M-2 and TEM-1 producing Klebsiella pneumoniae transconjugants/transformants with PFGE pulsotype I by Etest; procedure, shortened: as §2
[20] = tested on: Klebsiella pneumoniae; assay: Antimicrobial activity against CTX-M-2 and TEM-1 producing Klebsiella pneumoniae transconjugants/transformants with PFGE pulsotype J by Etest; procedure, shortened: as §2

Compound	MIC [1] [µg/mL]	MIC [2] [µg/mL]	MIC [3] [µg/mL]	MIC [4] [µg/mL]	MIC [5] [µg/mL]	MIC [6] [µg/mL]	MIC [7] [µg/mL]	MIC [8] [µg/mL]	MIC [9] [µg/mL]	MIC [10] [µg/mL]	MIC [11] [µg/mL]	MIC [12] [µg/mL]	MIC [13] [µg/mL]	MIC [14] [µg/mL]	MIC [15] [µg/mL]	MIC [16] [µg/mL]	MIC [17] [µg/mL]	MIC [18] [µg/mL]	MIC [19] [µg/mL]	MIC [20] [µg/mL]
O=C(O)c1cn(C2CC2)c2cc(N3CCNCC3)c(F)cc2c1=O [CIPROFLOXACIN]	0.023 (≈ 0.0694 µM)	0.032 (≈ 0.0966 µM)	0.032 (≈ 0.0966 µM)	0.023 (≈ 0.0694 µM)	0.032 (≈ 0.0966 µM)	0.125 (≈ 0.377 µM)	0.023 (≈ 0.0694 µM)	0.032 (≈ 0.0966 µM)	0.023 (≈ 0.0694 µM)											
GENTAMICIN	> 256	> 256	> 256	24	> 256	> 256	> 256	256		> 256	> 256	> 256	> 256	24	> 256	> 256	> 256	> 256	> 256	128
